The list is not random: actives were taken first. Their share in the collection is about 4.3%.
MC4R antag cAMP – human MC4R antagonism in cAMP assay | P32245 | MC4R-expressing cells, MTII-stimulated cAMP, LANCE TR-FRET | AID 540295 | actives 0.48% (n = 360,000) | inhibition, % at 6.5 µM;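 active means inhibition above its plate's cutoff, the mean of tested wells on that plate plus 3 SD, cut at about 29% in these data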;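 further: 0% = Melanotan II alone and 100% = Melanotan II plus saturating MCL0020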
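Material – human MC4R-expressing U2OS cells · Repeats – no replicates · Detection – TR-FRET with Eu-cAMP and labeled anti-cAMP, 671 nm · Times – compound 30 min, challenge 1 h, detection 1 h · Compound – single nominal compound dose of 6.5 µM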
HTR2A ag – agonists of mouse serotonin 5-HT2A receptor (HTR2A). P35363. CHO-K1 mHTR2A beta-arrestin complementation, luminescence; percent of 30 µM serotonin response. activation, % at 7.6 µM. actives 0.66% (n = 360,000);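 active means activation above a run cutoff, the mean activation of all tested compounds plus 3 SD, cut at about 14% in these data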;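 further: 0% = plate median of compound wells and 100% = 30 µM serotonin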
TAAR1 antagonist – human TAAR1 antagonism. inhibition, % at 3 µM. Q96RJ0. CHO RD-HGA16 TAAR1, Fluo-8 calcium fluorescence, antagonist. AID 624466. actives 1.5% (n = 360,000);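 active means inhibition above a per-plate cutoff, the mean inhibition of test compounds on that plate plus 3 SD, cut at about 49% in these data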;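 further: 0% = DMSO plus EC80 beta-PEA response and 100% = DMSO alone without agonist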
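Test system: RD-HGA16 CHO cells with stable hTAAR1 and Gα16 / Probe or stimulus: EC80 β-phenethylamine stimulus / Times: seeding 17-24 h prior, 75-min 37 °C, 30-min RT dye loading / Detection: Fluo-8 calcium-sensitive fluorescence / Read-out basis: % inhibition scaled between DMSO and EC80 PEA controls / Repeats: singlicate, one well per test compound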
TAAR1 ag – human TAAR1 agonism; Q96RJ0; CHO RD-HGA16 TAAR1, Fluo-8 calcium fluorescence; vehicle wells 0%, saturating PEA agonist 100%; activation, % at 3 µM; actives 0.99% (n = 360,000); AID 624467;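 active means activation above the mean activation of all test compounds in the run plus 3 SD, cut at about 38% in these data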
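Test system: RD-HGA16 (CHO) cells co-expressing Gα16 and hTAAR1; dosing: one-point dosing at 3 µM (nominal); timing: 17-24 h seeding, 75 min 37 °C dye, 30 min RT; signal: kinetic Fluo-8 calcium fluorescence; read-out basis: % activation relative to PEA EC100 response; controls: DMSO and PEA EC100; replicates: n 1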
B2AR ag – agonists of human beta-2 adrenergic receptor inducing internalization. P07550. Am2.2-beta2AR cells, FAP receptor internalization, flow cytometry. actives 0.43% (n = 340,000). response, % (no concentration beside the values);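 active means response above a set limit, near 3 SD of response in nonfluorescent compounds, cut at about 42% in these data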
MC4R ag barr – activates human MC4R beta-arrestin recruitment; P32245; U2OS MC4R beta-arrestin complementation, luminescence; percent of melanotan II response, DMSO zero; activation, % at 8.9 µM; actives 0.98% (n = 360,000); AID 540308;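 active means activation above a per-plate cutoff, the mean activation of sample wells on that plate plus 3 SD, cut at about 8% in these data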
MOR ag counter – counter-screen for mouse HTR2A agonists: human mu opioid receptor agonists. AID 624380. actives 5.3% (n = 2,300). shares compounds with HTR2A ag. U2OS OPRM1 beta-arrestin PathHunter, luminescence; DMSO 0%, DAMGO 9.3 µM 100%. activation, % at 9.3 µM;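 active means mean activation above the mean of DMSO-only wells plus 3 SD, cut at about 0.5% in these data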
Target sequence (P35372 whole entry, looked up): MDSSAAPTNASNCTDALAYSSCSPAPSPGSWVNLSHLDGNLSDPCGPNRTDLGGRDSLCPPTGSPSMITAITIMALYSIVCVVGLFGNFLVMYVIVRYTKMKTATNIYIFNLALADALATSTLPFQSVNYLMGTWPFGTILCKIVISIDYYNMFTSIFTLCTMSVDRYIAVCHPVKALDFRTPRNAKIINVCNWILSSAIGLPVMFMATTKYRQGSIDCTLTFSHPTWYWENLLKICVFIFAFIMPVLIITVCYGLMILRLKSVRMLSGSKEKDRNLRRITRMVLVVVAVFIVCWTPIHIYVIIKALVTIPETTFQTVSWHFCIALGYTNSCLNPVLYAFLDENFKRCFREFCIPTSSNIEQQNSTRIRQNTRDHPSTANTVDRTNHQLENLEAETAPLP
m5-HT2A ag conf – mouse HTR2A agonism confirmed; shares compounds with HTR2A ag; CHO-K1 PathHunter beta-arrestin recruitment, luminescence; DMSO 0%, 30 µM serotonin 100%; activation, % at 7.6 µM; actives 19% (n = 2,300); AID 624381;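 active means mean activation across triplicates above the hit threshold derived in the original primary screen, cut at about 15% in these data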
* = called active by the depositor; . = no result given; ! = not active in a repeat.

SMILES	MC4R antag cAMP	HTR2A ag	TAAR1 antagonist	TAAR1 ag	B2AR ag	MC4R ag barr	MOR ag counter	m5-HT2A ag conf
N#CC1(NC(=O)CSc2ccccn2)CCCCC1	1	15*	-1	0	-2	2	-1	-4
Cc1cc(C)n(CCN(C)C(=O)C2CCC(=O)N(CCc3cccc(F)c3)C2)n1 (configuration not stated)	1	15*	-4	0	0	0	0	-3
COc1ccc(S(=O)(=O)N2CCC(C(=O)Nc3ccc(S(=O)(=O)N4CCCC4)cc3)CC2)cc1OC	2	16*	-14	4	-5	-1	0	-3
CC(C)c1cc(C(=O)Nc2cc(Br)ccc2O)no1	16	17*	12	3	2	1	0.7*	2
CCC(c1nnnn1C(C)(C)C)N1CCN(C/C=C/c2ccccc2)CC1 (configuration not stated)	.	15*	-29	2	.	.	0	38*
COCCN1C(=O)CSCC1(C)C(=O)Nc1c(C)cccc1C (configuration not stated)	.	6	-12	1	.	.	.	.
CCOC(=O)c1ccc(NC(=O)CCc2nnc3ccc(N4CCCC4)nn23)cc1	-4	24*	-24	30	-9	-3	-1	-3
O=C(NCCc1ccccc1F)C1CCCN1S(=O)(=O)c1ccc2ccccc2c1 (configuration not stated)	4	-5	12	20	-12	0	.	.
Cc1cc(-c2ccc3ccccc3c2)n2ncnc2n1	-4	21*	7	0	13	-2	0	1
Cc1ccc(S(=O)(=O)N2CCN(C(=O)CSCc3ccc(C(C)C)cc3)CC2)cc1	1	15*	12	10	-5	0	0	-2
CCOC(=O)N1CCN(Cc2ccc(OCC(O)CN3CCCCC3)cc2)CC1 (configuration not stated)	10	33*	-16	0	-1	-1	0	71*
CC(C)c1[nH]nc2c1C(c1cccc(C(F)(F)F)c1)NC2=O (configuration not stated)	.	.	-13	5	.	.	.	.
COc1ccc(S(=O)(=O)N2CCN(C(=O)CCNC(=O)c3ccccc3Cl)CC2)cc1	1	7	1	6	-1	-1	.	.
COCCN(CC(=O)Nc1cccc(C)c1C)C(=O)c1oc2c(Cl)cccc2c1C	1	4	22	21	0	0	.	.
C[C@H](NC(=O)c1[nH]cnc1C(=O)Nc1ccc(CNC(=O)OC(C)(C)C)cc1)C(=O)OC(C)(C)C	23	19*	45	15	16	4	0	2
O=C1C2CCCN2C(=O)N1CCCCN1CCN(c2ccccc2)CC1 (configuration not stated)	-2	15*	-9	9	-4	-3	-1	47*
CCCCNC(=O)C[C@H]1C[C@@]2(C(=O)OC)C(=C[C@H](C(C)(C)C)O[C@@H]2C)N(Cc2ccc3c(c2)OCO3)C1=O	.	.	0	-2	.	.	.	.
CCc1ccc(Nc2n[n+](-c3ccccc3)c(-c3ccc(OCc4ccccc4)cc3)s2)cc1	10	-2	2	1	-1	1	.	.
CC(=O)Nc1ccc(NC(=O)C(C)OC(=O)c2ccc3[nH]c(C)c(C)c3c2)cc1 (configuration not stated)	-1	2	25	1	2	1	.	.
COc1ccccc1CN1CC(C(=O)NCc2cc(C)on2)CCC1=O (configuration not stated)	9	16*	6	1	-1	-3	0	2
CCn1nnnc1SCC(=O)N1c2ccccc2Sc2ccccc21	0	-2	6	5	-3	-2	.	.
Cc1ccc(/C(=N\S(=O)(=O)c2ccc(Br)cc2)Nc2ccccc2C)cc1	1	15*	14	-1	-10	0	0	9
COc1cccc(C(=O)OCC(=O)c2ccc(Br)s2)c1OC	4	-3	17	0	-5	-1	.	.
CCC(=O)c1ccc(OCC(O)CN2CCN(c3ccccn3)CC2)cc1 (configuration not stated)	-1	29*	-20	3	3	1	0	100*
CN1CCC[C@H]1c1cccnc1	3	38*!	-24	1	-2	-1	0	-4
SMILES	MC4R antag cAMP	HTR2A ag	TAAR1 antagonist	TAAR1 ag	B2AR ag	MC4R ag barr	MOR ag counter	m5-HT2A ag conf
CC1(C(=O)NCc2cccc3ccccc23)CCN1Cc1ccccc1OC(F)F (configuration not stated)	2	-3	17	1	.	1	.	.
CC(=O)N(C)C[C@@H]1OCc2ccccc2-c2c(n(C)c3ccccc23)C(=O)N([C@@H](C)CO)C[C@@H]1C	.	.	-13	0	.	.	.	.
COc1cc(C(C)=O)ccc1OCC(O)CN1CCN(c2ccccn2)CC1 (configuration not stated)	-6	23*	1	1	-1	-2	0	86*
CCOC(=O)C1=CCN(S(=O)(=O)c2ccc(Cl)cc2)C1c1cccc(F)c1 (configuration not stated)	.	.	21	3	.	.	.	.
CCN(CC)CCn1c(NC(=O)c2ccc(C)cc2)nc2ccccc21	12	25*	2	-1	-8	1	.	8
CC(=O)Nc1ccc(NC(=O)CSc2nnc(-c3cccs3)n2C)cc1	-2	-2	-1	1	-5	-1	.	.
COC[C@@H](O)[C@H]1OCc2cc(OC)ccc2[C@@H]1/C=C/c1ccccc1	.	.	0	3	.	.	.	.
CN1CCN(C(=O)CN2C(=O)COc3ccc(S(=O)(=O)N4CCOCC4)cc32)CC1	-2	18*	-22	4	0	-3	-1	12
N/C(=N\OC(=O)Oc1ccccc1)c1ccc(Br)cc1	21	5	-9	9	0	1	.	.
CC(C)(C)OC(=O)C[C@@H]1C/C=C\C[C@@H](CC(=O)N[C@@H](CO)Cc2ccccc2)C(=O)NCCOC1=O	5	1	-4	0	-1	-1	.	.
CC(=O)c1sc(NC(=O)c2cc(S(=O)(=O)N3CCOCC3)ccc2F)nc1C	19	15*	-1	14	8	-2	-1	-1
CN1C(=O)NC(c2ccc(O)cc2)C2=C1CN(c1ccc(O)cc1)C2=O (configuration not stated)	1	20*	-14	0	1	-2	-1	-4

From PubChem
